Results reported in PubChem BioAssay AID624204 (Sanford-Burnham Center for Chemical Genomics, 2012).
The campaign covered roughly 360,000 compounds. About 770 (0.21%) were called active. Many of the other results were omitted from the sample, so actives are more common in it than they were. A number with no mark means an inactive call.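 The calls were made as follows: active = inhibition at least 30% at 10 µM, raw YFP signal under a set limit, fluorescence ratio 0.5 to 1.5; inactive = the rest.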

target: Sentrin-specific protease 1 (Homo sapiens) (UniProt Q9P0U3); assay: blockers of SENP1 SUMO protease activity – biochemical, FRET, uHTS, primary screen (AID 624204); conditions: recombinant SENP1 catalytic domain, CyPet-SUMO1-YPet FRET cleavage; at 10 µM; hits give high values;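 also: 0% = enzyme with DMSO and 100% = no enzyme wells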
In short: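 Test system: hSENP1 catalytic domain, recombinant; Amount: 20 pM final SENP1 enzyme; Medium: Tris pH 8 buffer plus EDTA, NaCl, BME, BSA, NP40, catalase; Schedule: 50 min enzyme reaction, room temperature, light-protected; Technique: FRET fluorescence in CFP and YFP emission channels; Controls: no-enzyme wells low, DMSO-plus-enzyme wells high control.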

Chain of Sentrin-specific protease 1 (Homo sapiens) (Q9P0U3 419-644 limits assumed): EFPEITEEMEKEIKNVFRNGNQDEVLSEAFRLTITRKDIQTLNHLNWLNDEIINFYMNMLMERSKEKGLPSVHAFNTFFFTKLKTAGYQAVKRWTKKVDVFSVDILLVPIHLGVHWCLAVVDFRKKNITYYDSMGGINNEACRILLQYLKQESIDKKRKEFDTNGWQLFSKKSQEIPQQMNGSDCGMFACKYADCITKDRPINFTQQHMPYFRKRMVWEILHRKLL

Structure (SMILES)	inhibition
CN(C)c1ccc(Nc2c3c4c(cccc4n(C)c2=O)C(=O)c2ccccc2-3)cc1	60.4% (active)
FC(F)(F)c1ccc(-n2cn[nH]c2=S)cc1	-0.325%
O=C1/C(=C\c2ccc(O)cc2)CCC1CNc1ccc(Cl)cc1 (stereo unspecified)	-58.8%
Cc1ccc(NC(=O)[C@H](Cc2ccccc2)NC(=O)CC[C@H]2O[C@@H](n3ccc(=O)[nH]c3=O)[C@H](O)[C@@H]2O)cc1C	1.31%
Cc1cc(C(=O)N/N=C/c2ccc(N3CCOCC3)cc2)c(C)o1	33.5% (active)
CCOc1cc(/C=C2\SC(N3CCCCC3)=NC2=O)ccc1O	56.6% (active)
CC(=O)N1CCOc2ccc(S(=O)(=O)N3CCN(c4cccc(C(F)(F)F)c4)CC3)cc21	2.33%
Nn1c(SCc2ccccc2)nnc1C1CCCCC1	3.72%
COc1ccc(C(=O)OC(C)C(=O)NC2CCCC2)cc1S(=O)(=O)N1CCOCC1 (stereo unspecified)	2.06%
Cc1c(C(=O)NCCN2C(=O)S/C(=C\c3cccs3)C2=O)cccc1[N+](=O)[O-]	5.33%
CC(C)(C)OC(=O)C[C@@H]1C/C=C\C[C@@H](CC(=O)N[C@@H](CO)Cc2ccccc2)C(=O)N2CCC[C@H]2COC1=O	1.24%
Cc1cc(C)cc(C(=O)OCC(=O)NCCNC(=O)COC(=O)c2cc(C)cc(C)c2)c1	0.612%
O=C(OCC(=O)N1CCCCCC1)c1ccc(Br)c(S(=O)(=O)N2CCOCC2)c1	2.31%
O=C1C=C(c2cccc(Cl)c2O)C[C@@H](c2ccc(F)cc2)C1	54.2% (active)
COc1cccc(COC(=O)C2CCN(S(=O)(=O)c3cccs3)CC2)c1OC	-0.283%
O=C1CC[C@@H]2CC3(C[C@@H]4CCN1[C@H]24)Nc1cc([N+](=O)[O-])ccc1NC3=NC1CCCCC1 (stereo partly specified)	51% (active)
COC(=O)c1ccc(CNC(=O)C2CCC(=O)N(Cc3ccccn3)C2)cc1 (stereo unspecified)	0.319%
O=C(COC(=O)/C=C/c1ccc(Br)o1)Nc1cccc(S(=O)(=O)N2CCOCC2)c1	-7.92%
C[C@@H]1C[C@@H]2O[C@H]2/C=C\C=C\C(=O)Cc2c(Cl)c(O)cc(O)c2C(=O)O1	-2.26%

Structure (SMILES)	inhibition
N/C(=N\OC(=O)CCc1ccccc1)c1ccc(Cl)cc1	4.15%
Cc1ccc(C(=O)N/N=C\c2cc(Br)c(Br)o2)cn1	41.1% (active)
COc1cc(Br)cc(/C=N/c2ncn[nH]2)c1O	10.2%
N#CCC(=O)NC1CCC(CC2CCC(NC(=O)CC#N)CC2)CC1 (stereo unspecified)	-0.386%
C=CC1=C(C(=O)O)N2C(=O)[C@@H](NC(=O)/C(=N/OCC(=O)O)c3csc(N)n3)[C@H]2SC1	56% (active)
CCCS(=O)(=O)N1CCCC(C(=O)NCCN2CCCCC2C)C1 (stereo unspecified)	-23.8%
CCCCN(C(=O)CSCC(=O)Nc1ccc(OC)cc1)c1c(N)n(CCC)c(=O)[nH]c1=O	-2.42%
COc1cc(/C=C2\CCCc3c2nc2ccccc2c3C(=O)O)cc(Cl)c1O	54.9% (active)
O=C(CN1CCN(S(=O)(=O)c2ccc(Br)cc2)CC1)Nc1ccccc1C(=O)c1ccccc1	0.864%
O=C1C2C3C=CC(C4CC34)C2C(=O)N1/N=C/c1ccc(-c2ccccc2[N+](=O)[O-])o1 (stereo unspecified)	-25.8%
CCc1ccc2ncc(C(=O)c3ccccc3)c(N3CCOCC3)c2c1	-0.316%
O=C(O)CCCC(=O)N1N=C(c2ccco2)CC1c1ccco1 (stereo unspecified)	0.794%
O=C(CNC(=O)N1CC(=O)Nc2ccccc21)Nc1ccc(Br)cc1F	-5.9%
CCC(=O)Nc1ccc(-c2ccc(N3CCCCC3)nn2)cc1	-4.2%
CCOC(=O)[C@H]1[C@H]2COc3ccc(Cl)cc3[C@@H]2N2C(=O)c3cc(C)ccc3NC(=O)[C@@]12C	1.07%
O=[N+]([O-])c1ccc(N=NNc2ccc([N+](=O)[O-])cc2)cc1	67.8% (active)
O=C(NC1CCCCC1)C1CC(=O)N(CCc2ccccc2)C1 (stereo unspecified)	1.46%
CC(C)n1cnc2c(NCc3ccccc3)cc(OCC3CCN(C)CC3)cc21	-28.3%
CNc1nccc(-c2ccc(Cl)cc2)c1C#N	-1.17%

Structure (SMILES)	inhibition
CSc1ccc(CN2C(=O)NC3(CCCCCC3)C2=O)cc1	1.11%
Cn1nnnc1SCC(=O)Nc1ccccc1C(=O)NC1CC1	-4.1%
CNC(=O)C[C@H]1C(=O)N(c2ccc(OC)cc2)C[C@@H]1Cc1ccccc1	3.98%
CCOc1ccc(N(CC(=O)Nc2cccc(OC)c2)S(C)(=O)=O)cc1	-0.216%
Cc1ccccc1CN1C(=O)CSCC1(C)C(=O)Nc1c(C)cccc1C (stereo unspecified)	-2.15%
COc1cccc(CNC(=O)C2CCCN(S(=O)(=O)N3CC(C)CC(C)C3)C2)c1 (stereo unspecified)	-0.397%
COCCNc1nc2nonc2nc1N1CCCC1c1nccs1 (stereo unspecified)	-72.6%
COc1ncnc2c1N=C1CC(C)(C)CC(N)=C1S2	33.8% (active)
CN1CCN(/N=C/c2ccc(C#N)cc2)CC1	1.45%
CC1(C(=O)NCc2ccccc2)CSCC(=O)N1CCCn1ccnc1 (stereo unspecified)	0.15%
CC(C)(C)c1cc(NC(=O)NN2CCOCC2)nn1-c1c(Cl)cc(Cl)cc1Cl	2.79%
O=[N+]([O-])c1cc(S(=O)(=O)Nc2cccc(Cl)c2)ccc1N=Nc1c(O)[nH]c2ccccc12	7.59%
COc1ccc(S(=O)(=O)N2CCC(C(=O)NCCC(=O)NCCc3cccc(F)c3)CC2)cc1	1.66%
CC(C)OC(=O)CC(=O)CC(O)c1cccc([N+](=O)[O-])c1 (stereo unspecified)	1.31%
COc1ccc(N2C(=O)CC(N3CCC(C(N)=O)CC3)C2=O)cc1 (stereo unspecified)	-0.137%
CC1=CC2=NC(=O)/C(=C/c3coc4ccccc4c3=O)C(=N)N2O1	-38.6%
CCN(C(=O)CSc1nnc2ccccn12)C1CCS(=O)(=O)C1 (stereo unspecified)	0.95%
COc1ccc(NC(=O)CN(C)C(=O)Cc2coc3cc(C)c(C)cc23)cc1	-6.79%
